Data published in ChEMBL document CHEMBL4038284, “Synthesis of novel quinoline-based 4,5-dihydro-1H-pyrazoles as potential anticancer, antifungal, antibacterial and antiprotozoal agents” (Eur J Med Chem, 2017).
Converted amounts (≈) assume the structure as drawn.

What was measured:
[1] = tested on: Cryptococcus neoformans; assay: Growth inhibition of Cryptococcus neoformans ATCC 32264 at 250 ug/ml incubated for 48 hrs under dark condition by broth microdilution method relative to control; assay type: functional; details: ATCC 32264, 48 h, read-out: GI
Procedure, shortened: (§1)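 CLSI M27-A3 broth microdilution in RPMI-1640, DMSO ≤1%. Inoculum 1-5 × 10^3 CFU/mL. Incubated 48 h at 30 °C, dark. % inhibition = 100 − (OD405 test − sterility control)/(OD405 growth control − sterility control), with growth and sterility control wells. Triplicate.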

[2] = tested on: Candida albicans; assay: Growth inhibition of Candida albicans ATCC 10231 at 15.62 ug/ml incubated for 48 hrs under dark condition by broth microdilution method relative to control; assay type: functional; details: ATCC 10231, 48 h, read-out: GI; procedure, shortened: as §1
[3] = tested on: U-937; assay: Cytotoxicity against human U937 cells after 72 hrs by MTT assay; assay type: cell-based; details: u-937, 72 h
Procedure, shortened: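 Exponentially growing U-937 at 1 × 10^5 cells/mL in RPMI-1640 with 10% FBS were exposed to 200, 50, 12.5 and 3.125 µg/mL for 72 h at 37 °C, 5% CO2. MTT for 3 h, stopped with isopropanol/SDS, formazan read at 570 nm, blank-corrected. LC50 by Probit from % viability against untreated cells. Triplicate, at least two independent experiments.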

[4] = tested on: Candida albicans; assay: Growth inhibition of Candida albicans ATCC 10231 at 125 ug/ml incubated for 48 hrs under dark condition by broth microdilution method relative to control; assay type: functional; details: ATCC 10231, 48 h, read-out: GI; procedure, shortened: as §1
[5] = tested on: Candida albicans; assay: Growth inhibition of Candida albicans ATCC 10231 at 62.5 ug/ml incubated for 48 hrs under dark condition by broth microdilution method relative to control; assay type: functional; details: ATCC 10231, 48 h, read-out: GI; procedure, shortened: as §1
[6] = tested on: Trypanosoma cruzi; assay: Antitrypanosomal activity against Trypanosoma cruzi Tulahuen intracellular amastigote harboring LacZ infected in human U937 cells after 72 hrs by CPRG/Nonidet reagent based spectrophotometric method; assay type: functional, cell-based; details: U-937, 72 h
Procedure, shortened: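 U-937 cells at 2.5 × 10^5 cells/mL in RPMI-1640 with 10% serum and 0.1 µg/mL PMA were infected with β-galactosidase-transfected Tulahuen epimastigotes at 5 parasites per cell. Infected cells were exposed to 50, 12.5, 3.125 and 0.78 µg/mL for 72 h. CPRG (100 uM) and 0.1% Nonidet P-40 were added for 3 h, read at 570 nm. EC50 by Probit. Triplicate, at least two experiments; benznidazole as reference.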

[7] = tested on: Staphylococcus aureus; assay: Antibacterial activity against methicillin-sensitive Staphylococcus aureus ATCC 25923 after 24 hrs by resazurin dye based microdilution assay; assay type: functional; details: ATCC 25923, 24 h
Procedure, shortened: (§2)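 MIC taken as the lowest concentration giving visible inhibition and/or by resazurin (1 mg/mL). Gentamicin was the control. Run in duplicate, repeated at least three times.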

[8] = tested on: Candida albicans; assay: Growth inhibition of Candida albicans ATCC 10231 at 31.25 ug/ml incubated for 48 hrs under dark condition by broth microdilution method relative to control; assay type: functional; details: ATCC 10231, 48 h, read-out: GI; procedure, shortened: as §1
[9] = tested on: Cryptococcus neoformans; assay: Growth inhibition of Cryptococcus neoformans ATCC 32264 at 62.5 ug/ml incubated for 48 hrs under dark condition by broth microdilution method relative to control; assay type: functional; details: ATCC 32264, 48 h, read-out: GI; procedure, shortened: as §1
[10] = tested on: Candida albicans; assay: Growth inhibition of Candida albicans ATCC 10231 at 3.4 ug/ml incubated for 48 hrs under dark condition by broth microdilution method relative to control; assay type: functional; details: ATCC 10231, 48 h, read-out: GI
[11] = tested on: Staphylococcus aureus; assay: Antibacterial activity against methicillin-resistant Staphylococcus aureus ATCC 43300 after 24 hrs by resazurin dye based microdilution assay; assay type: functional; details: ATCC 43300, 24 h
Procedure, shortened: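 Broth microdilution in Mueller Hinton broth, inoculum 5 × 10^5 – 8 × 10^5. Compound stocks diluted in MHB with 5% DMSO and 0.1% Tween 80. Incubation 24 h at 35-37 °C. MIC is the lowest concentration with visible growth inhibition and/or by resazurin (1 mg/mL) read-out. Gentamicin as control. Run in duplicate, replicated at least three times.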

[12] = tested on: Klebsiella pneumoniae; assay: Antibacterial activity against ESBL positive Klebsiella pneumoniae ATCC 700603 after 24 hrs by resazurin dye based microdilution assay; assay type: functional; details: Klebsiella pneumoniae, 700603, 24 h; procedure, shortened: as §2
[13] = tested on: Cryptococcus neoformans; assay: Growth inhibition of Cryptococcus neoformans ATCC 32264 at 3.4 ug/ml incubated for 48 hrs under dark condition by broth microdilution method relative to control; assay type: functional; details: ATCC 32264, 48 h, read-out: GI
[14] = tested on: Escherichia coli; assay: Antibacterial activity against Escherichia coli ATCC 25922 after 24 hrs by resazurin dye based microdilution assay; assay type: functional; details: ATCC 25922, 24 h; procedure, shortened: as §2
[15] = tested on: Candida albicans; assay: Growth inhibition of Candida albicans ATCC 10231 at 7.8 ug/ml incubated for 48 hrs under dark condition by broth microdilution method relative to control; assay type: functional; details: ATCC 10231, 48 h, read-out: GI; procedure, shortened: as §1
[16] = tested on: Candida albicans; assay: Growth inhibition of Candida albicans ATCC 10231 at 250 ug/ml incubated for 48 hrs under dark condition by broth microdilution method relative to control; assay type: functional; details: ATCC 10231, 48 h, read-out: GI; procedure, shortened: as §1
[17] = tested on: Staphylococcus aureus; assay: Antibacterial activity against vancomycin-intermediate Staphylococcus aureus after 24 hrs by resazurin dye based microdilution assay; assay type: functional; procedure, shortened: as §2
[18] = tested on: Plasmodium falciparum; assay: Antiplasmodial activity against chloroquine-sensitive Plasmodium falciparum 3D7 assessed as reduction in parasitic LDH activity after 48 hrs by Malstat reagent based […] method; assay type: functional; details: 3D7, 48 h
Procedure, shortened: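 Unsynchronized P. falciparum 3D7 at 0.5% parasitemia and 1% hematocrit in RPMI with 3% Albumax II. Exposed to 100, 25, 6.25 and 1.56 µg/mL for 48 h at 37 °C under 90% N2/5% CO2/5% O2. After three freeze-thaw cycles, LDH measured with Malstat and NBT/PES, 1 h in the dark, read at 650 nm. IC50 by Probit; triplicate, ≥2 experiments.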

[19] = tested on: Cryptococcus neoformans; assay: Growth inhibition of Cryptococcus neoformans ATCC 32264 at 15.62 ug/ml incubated for 48 hrs under dark condition by broth microdilution method relative to control; assay type: functional; details: ATCC 32264, 48 h, read-out: GI; procedure, shortened: as §1
[20] = tested on: Cryptococcus neoformans; assay: Growth inhibition of Cryptococcus neoformans ATCC 32264 at 7.8 ug/ml incubated for 48 hrs under dark condition by broth microdilution method relative to control; assay type: functional; details: ATCC 32264, 48 h, read-out: GI; procedure, shortened: as §1
[21] = tested on: Neisseria gonorrhoeae; assay: Antibacterial activity against beta lactamase positive Neisseria gonorrhoeae ATCC 31426 by oxidase test; assay type: functional
Procedure, shortened: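 Agar dilution MIC on GC agar with 1% isovitalex containing increasing compound concentrations. Plates inoculated with about 1×10^4 CFU (5 µL). MIC is the lowest concentration that inhibited growth, with growth confirmed by oxidase test. Run in duplicate, repeated at least three times.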

[22] = tested on: Cryptococcus neoformans; assay: Growth inhibition of Cryptococcus neoformans ATCC 32264 at 31.25 ug/ml incubated for 48 hrs under dark condition by broth microdilution method relative to control; assay type: functional; details: ATCC 32264, 48 h, read-out: GI; procedure, shortened: as §1
[23] = tested on: Leishmania panamensis; assay: Antileshmanial activity against EpiR/GFP fused Leishmania panamensis MHOM/CO/87/UA140 intracellular amastigotes infected in human […] cells after 72 hrs by flow cytometric method; assay type: functional, cell-based; details: MHOM/CO/87/UA140, 72 h
Procedure, shortened: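 PMA-treated U-937 cells (3 × 10^5 cells/mL) infected with stationary-phase GFP L. panamensis promastigotes (15:1), 3 h at 34 °C, then washed. After 24 h, compounds added at 50, 12.5, 3.125 and 0.78 µg/mL for 72 h at 37 °C. EC50 by Probit; triplicate, two experiments.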

[24] = tested on: Candida albicans; assay: Antifungal activity against Candida albicans ATCC 10231 incubated for 48 hrs under dark condition by broth microdilution method; assay type: functional; details: ATCC 10231, 48 h
Procedure, shortened: (§3)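 CLSI M27-A3 broth microdilution in RPMI-1640, DMSO ≤1%, compounds at 250-0.98 µg/mL final. Inoculum 1-5 × 10^3 CFU/mL. Incubated 48 h at 30 °C in a moist dark chamber, read at OD405. MIC80 and MIC50 taken from % inhibition dose-response curves (mean ± SEM, triplicate). Amphotericin B was the positive control.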

[25] = tested on: Cryptococcus neoformans; assay: Antifungal activity against Cryptococcus neoformans ATCC 32264 incubated for 48 hrs under dark condition by broth microdilution method; assay type: functional; details: ATCC 32264, 48 h; procedure, shortened: as §3
[26] = tested on: Pseudomonas aeruginosa; assay: Antibacterial activity against Pseudomonas aeruginosa ATCC 27853 after 24 hrs by resazurin dye based microdilution assay; assay type: functional; details: ATCC 27853, 24 h; procedure, shortened: as §2
[27] = tested on: Cryptococcus neoformans; assay: Growth inhibition of Cryptococcus neoformans ATCC 32264 at 125 ug/ml incubated for 48 hrs under dark condition by broth microdilution method relative to control; assay type: functional; details: ATCC 32264, 48 h, read-out: GI; procedure, shortened: as §1
[28] = tested on: Klebsiella pneumoniae; assay: Antibacterial activity against carbapenemase positive Klebsiella pneumoniae BAA 1705 after 24 hrs by resazurin dye based microdilution assay; assay type: functional; details: BAA 1705, 24 h; procedure, shortened: as §2

Work on O=C(/C=C/c1cccc(Nc2ccnc3cc(Cl)ccc23)c1)c1ccc(Cl)cc1 yielded an inhibition of growth at 250 µg/mL [1] of 100%, an inhibition of growth at 15.62 µg/mL [2] of 39.4% and an LC50 [3] of 0.7 µg/mL (≈ 1.67 µM). For the same compound, the inhibition of growth at 125 µg/mL [4] was 68.2%, the inhibition of growth at 62.5 µg/mL [5] was 50.3% and the EC50 [6] was 0.72 µg/mL (≈ 1.72 µM). It also gave an MIC [7] greater than 1000 µg/mL, an inhibition of growth at 31.25 µg/mL [8] of 41.8% and an inhibition of growth at 62.5 µg/mL [9] of 100%. For the same compound, the inhibition of growth at 3.4 µg/mL [10] was 15.3%, the MIC [11] was greater than 1000 µg/mL and the MIC [12] was greater than 1000 µg/mL. The inhibition of growth at 3.4 µg/mL [13] was 49.8%, the MIC [14] was greater than 1000 µg/mL and the inhibition of growth at 7.8 µg/mL [15] was 29%. It also gave an inhibition of growth at 250 µg/mL [16] of 78.4%, an MIC [17] greater than 1000 µg/mL and an EC50 [18] of 209 µg/mL (≈ 497 µM). For the same compound, the inhibition of growth at 15.62 µg/mL [19] was 89%, the inhibition of growth at 7.8 µg/mL [20] was 82% and the MIC [21] was greater than 1000 µg/mL. It also gave an inhibition of growth at 31.25 µg/mL [22] of 100%, an EC50 [23] of 0.79 µg/mL (≈ 1.88 µM) and an MIC50 [24] of 62.5 µg/mL (≈ 149 µM). It also gave an MIC80 [24] of no less than 250 µg/mL, an MIC50 [25] of 7.8 µg/mL (≈ 18.6 µM) and an MIC80 [25] of 7.8 µg/mL (≈ 18.6 µM). For the same compound, the MIC [26] was greater than 1000 µg/mL, the inhibition of growth at 125 µg/mL [27] was 100% and the MIC [28] was greater than 1000 µg/mL.
